In ChEMBL document CHEMBL1153922, “Exploration of 4,4-disubstituted pyrrolidine-1,2-dicarboxamides as potent, orally active Factor Xa inhibitors with extended duration of action” (Bioorg Med Chem, 2009):
Each block holds one compound with its values, some of them ahead of it.

How the values were obtained:
[1] = Volume of distribution at steady state in iv dosed rat by cassette studies; assay type: ADME, organism-based; conditions: in vivo, read-out: Vdss
Outline: (§1)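 Rat PK from intravenous cassette dosing, in which several compounds are given together in one IV administration, followed by plasma sampling to derive clearance, Vdss and elimination half-life.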

[2] = Clearance in iv dosed rat by cassette studies; assay type: ADME, organism-based; conditions: in vivo; outline: as §1
[3] = Half life in iv dosed dog by cassette studies; assay type: ADME, organism-based, Canis lupus familiaris; conditions: in vivo
Outline: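 Dog half-life from intravenous cassette dosing, with compounds co-administered IV and plasma sampled for elimination t1/2.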

[4] = Half life in iv dosed rat by cassette studies; assay type: ADME, organism-based; conditions: in vivo; outline: as §1
[5] = AUC (infinity) in Sprague-Dawley rat at 0.5 mg/kg, iv; assay type: ADME, organism-based; parameters: time infinity, dose 0.5 mg/kg, route intravenous; conditions: plasma
Outline: (§2)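 Single-dose pharmacokinetics in male animals, with rats being Sprague Dawley. IV dosing was 0.5 mg/kg (rat N = 2, dog N = 3). Oral dosing was 3 mg/kg (rat N = 3, dog N = 2). Plasma was sampled to derive Cmax, Tmax, AUCinf, clearance, Vdss and t1/2, and oral bioavailability (F) was calculated from the PO versus IV exposure.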

[6] = Volume of distribution at steady state in Sprague-Dawley rat at 0.5 mg/kg, iv; assay type: ADME, organism-based; parameters: dose 0.5 mg/kg, route intravenous; conditions: in vivo, read-out: Vdss; outline: as §2
[7] = Absolute oral bioavailability in Sprague-Dawley rat at 3 mg/kg; assay type: ADME, organism-based; conditions: in vivo; outline: as §2
[8] = Volume of distribution at steady state in Beagle dog at 0.5 mg/kg, iv; assay type: ADME, organism-based, Canis lupus familiaris; parameters: dose 0.5 mg/kg, route intravenous; conditions: in vivo, read-out: Vdss; outline: as §2
[9] = Absolute oral bioavailability in Beagle dog at 3 mg/kg; assay type: ADME, organism-based, Canis lupus familiaris; conditions: in vivo; outline: as §2
[10] = Tmax in Sprague-Dawley rat at 3 mg/kg, po; assay type: ADME, organism-based; parameters: dose 3 mg/kg, route oral; conditions: in vivo; outline: as §2
[11] = Cmax in Beagle dog at 3 mg/kg, po; assay type: ADME, organism-based, Canis lupus familiaris; parameters: dose 3 mg/kg, route oral; conditions: in vivo; outline: as §2
[12] = AUC (infinity) in Beagle dog at 0.5 mg/kg, iv; assay type: ADME, organism-based, Canis lupus familiaris; parameters: time infinity, dose 0.5 mg/kg, route intravenous; conditions: plasma; outline: as §2
[13] = Clearance in Beagle dog at 0.5 mg/kg, iv; assay type: ADME, organism-based, Canis lupus familiaris; parameters: dose 0.5 mg/kg, route intravenous; conditions: in vivo; outline: as §2
[14] = AUC (infinity) in Sprague-Dawley rat at 3 mg/kg, po; assay type: ADME, organism-based; parameters: dose 3 mg/kg, route oral, time infinity; conditions: plasma; outline: as §2
[15] = Half life in Sprague-Dawley rat at 0.5 mg/kg, iv; assay type: ADME, organism-based; parameters: dose 0.5 mg/kg, route intravenous; conditions: in vivo; outline: as §2
[16] = Tmax in Beagle dog at 3 mg/kg, po; assay type: ADME, organism-based, Canis lupus familiaris; parameters: dose 3 mg/kg, route oral; conditions: in vivo; outline: as §2
[17] = Half life in Beagle dog at 0.5 mg/kg, iv; assay type: ADME, organism-based, Canis lupus familiaris; parameters: dose 0.5 mg/kg, route intravenous; conditions: in vivo; outline: as §2
[18] = Clearance in Sprague-Dawley rat at 0.5 mg/kg, iv; assay type: ADME, organism-based; parameters: dose 0.5 mg/kg, route intravenous; conditions: in vivo; outline: as §2
[19] = Cmax in Sprague-Dawley rat at 3 mg/kg, po; assay type: ADME, organism-based; parameters: dose 3 mg/kg, route oral; conditions: in vivo; outline: as §2
[20] = AUC (infinity) in Beagle dog at 3 mg/kg, po; assay type: ADME, organism-based, Canis lupus familiaris; parameters: time infinity, dose 3 mg/kg, route oral; conditions: plasma; outline: as §2
[21] = Half life in iv dosed rat by singleton studies; assay type: ADME, organism-based; conditions: in vivo
Outline: (§3)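 Rat PK from intravenous singleton dosing, in which each compound is given alone IV, followed by plasma sampling to derive clearance, Vdss and elimination half-life.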

[22] = Volume of distribution at steady state in iv dosed rat by singleton studies; assay type: ADME, organism-based; conditions: in vivo, read-out: Vdss; outline: as §3
[23] = Clearance in iv dosed rat by singleton studies; assay type: ADME, organism-based; conditions: in vivo; outline: as §3
[24] = Half life in iv dosed dog by singleton studies; assay type: ADME, organism-based, Canis lupus familiaris; conditions: in vivo
Outline: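 Dog half-life from intravenous singleton dosing, with each compound given alone IV and plasma sampled for elimination t1/2.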

Structure (SMILES): O=C(Nc1ccc(-n2ccccc2=O)cn1)[C@H]1C[C@](O)(c2ccccc2C(F)(F)F)CN1C(=O)Nc1ccc(Cl)cc1
Vd [1]: 0.393 L/kg | clearance [2]: 2.89 mL/min/kg | half-life [3]: 1 h | half-life [4]: 1.9 h

Structure (SMILES): O=C(Nc1ccc(-n2ccccc2=O)cn1)[C@H]1C[C@](O)(c2ccc(F)cc2)CN1C(=O)Nc1ccc(Cl)cc1
Vd [1]: 1.97 L/kg | clearance [2]: 9.44 mL/min/kg | half-life [4]: 1.8 h

Structure (SMILES): O=C(Nc1ccc(-n2ccccc2=O)cn1)[C@H]1C[C@](O)(c2ccc(F)c(F)c2)CN1C(=O)Nc1ccc(Cl)cc1
Vd [1]: 1.6 L/kg | clearance [2]: 13.1 mL/min/kg | half-life [3]: 2.1 h | half-life [4]: 2.1 h

Structure (SMILES): O=C(Nc1ccc(-n2ccccc2=O)cn1)[C@H]1C[C@](O)(c2ccc(F)cc2F)CN1C(=O)Nc1ccc(Cl)cc1
AUC(0-inf) [5]: 978 ng·h/mL | Vd [6]: 2.4 L/kg | bioavailability [7]: 19% | Vd [8]: 2 L/kg | bioavailability [9]: 24% | Vd [1]: 1.81 L/kg | Tmax [10]: 1.7 h | Cmax [11]: 397 ng/mL | clearance [2]: 7.64 mL/min/kg | AUC(0-inf) [12]: 4870 ng·h/mL | clearance [13]: 2.1 mL/min/kg | AUC(0-inf) [14]: 1010 ng·h/mL | half-life [15]: 3.3 h | half-life [3]: 7.3 h | Tmax [16]: 2 h | half-life [17]: 12.6 h | clearance [18]: 9.5 mL/min/kg | Cmax [19]: 236 ng/mL | half-life [4]: 3.3 h | AUC(0-inf) [20]: 6450 ng·h/mL

Structure (SMILES): CC[C@@]1(O)C[C@H](C(=O)Nc2ccc(-n3ccccc3=O)cc2F)N(C(=O)Nc2ccc(Cl)cc2)C1
half-life [4]: 2.4 h

Structure (SMILES): CCO[C@]1(CC)C[C@H](C(=O)Nc2ccc(-n3ccccc3=O)cc2F)N(C(=O)Nc2ccc(Cl)cc2)C1
half-life [4]: 1.4 h

Structure (SMILES): Cc1cccn(-c2ccc(NC(=O)[C@H]3C[C@@](C)(O)CN3C(=O)Nc3ccc(Cl)cc3)c(F)c2)c1=O
half-life [4]: 1.6 h

Structure (SMILES): CO[C@]1(C)C[C@H](C(=O)Nc2ccc(-n3ccccc3=O)cc2F)N(C(=O)Nc2ccc(Cl)cc2)C1
half-life [4]: 1.7 h

Structure (SMILES): O=C(Nc1ccc(-n2ccccc2=O)cc1F)[C@H]1C[C@](O)(c2ccccc2)CN1C(=O)Nc1ccc(Cl)cc1
half-life [21]: 4 h

Structure (SMILES): CC[C@@]1(O)C[C@H](C(=O)Nc2ccc(-n3cccc(C)c3=O)cc2F)N(C(=O)Nc2ccc(Cl)cc2)C1
half-life [4]: 5.2 h

Structure (SMILES): CC[C@@]1(OC)C[C@H](C(=O)Nc2ccc(-n3ccccc3=O)cc2F)N(C(=O)Nc2ccc(Cl)cc2)C1
half-life [4]: 1.7 h

Results, then the compound that gave them:

Vd [1]: 1.58 L/kg | clearance [2]: 10.3 mL/min/kg | half-life [4]: 1.8 h
Structure (SMILES): Cc1ccc([C@@]2(O)C[C@H](C(=O)Nc3ccc(-n4ccccc4=O)cn3)N(C(=O)Nc3ccc(Cl)cc3)C2)cc1

Vd [1]: 0.438 L/kg | clearance [2]: 6.78 mL/min/kg | half-life [4]: 1.4 h
Structure (SMILES): Cc1cccc([C@@]2(O)C[C@H](C(=O)Nc3ccc(-n4ccccc4=O)cn3)N(C(=O)Nc3ccc(Cl)cc3)C2)c1

Vd [1]: 0.923 L/kg | clearance [2]: 4.16 mL/min/kg | half-life [3]: 0.8 h | half-life [4]: 2.9 h
Structure (SMILES): O=C(Nc1ccc(-n2ccccc2=O)cn1)[C@H]1C[C@](O)(c2ccccc2Cl)CN1C(=O)Nc1ccc(Cl)cc1

half-life [4]: 2 h
Structure (SMILES): CO[C@@H]1C[C@H](C(=O)Nc2ccc(-n3ccccc3=O)cn2)N(C(=O)Nc2ccc(Cl)cc2)C1

Vd [1]: 0.468 L/kg | clearance [2]: 5.12 mL/min/kg | half-life [4]: 1.3 h
Structure (SMILES): Cc1ccccc1[C@@]1(O)C[C@H](C(=O)Nc2ccc(-n3ccccc3=O)cn2)N(C(=O)Nc2ccc(Cl)cc2)C1

Vd [22]: 1.49 L/kg | clearance [23]: 6.73 mL/min/kg | half-life [3]: 2.9 h | half-life [4]: 2.9 h
Structure (SMILES): O=C(Nc1ccc(-n2ccccc2=O)cn1)[C@H]1C[C@](O)(c2ccccc2)CN1C(=O)Nc1ccc(Cl)cc1

Vd [22]: 1.1 L/kg | clearance [23]: 12 mL/min/kg | half-life [24]: 4.9 h | half-life [21]: 2 h | half-life [4]: 2.6 h
Structure (SMILES): CO[C@@H]1C[C@H](C(=O)Nc2ccc(-n3ccccc3=O)cc2F)N(C(=O)Nc2ccc(Cl)cc2)C1 [ERIBAXABAN]
